Measured values from ChEMBL document CHEMBL4715813, “Allicin-inspired pyridyl disulfides as antimicrobial agents for multidrug-resistant Staphylococcus aureus” (Eur J Med Chem, 2018).
Values after ≈ are worked out from the molar mass of the structure shown. Active and inactive are the calls of the source. No cut-off for these calls is given here.

Legend:
Staphylococcus aureus [1] = assay: Induction of intracellular oxidant species generation in Staphylococcus aureus ATCC 25923 after 1 hr by colorimetric based NBT assay; type: functional, organism-based
In short: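 Cells at OD600 1.5 in HBSS mixed with 1 mg/mL aqueous NBT and agent (added from 2 mM stock) or DMSO/water, shaken for 1 h at 37 °C. Stopped with 0.1 M HCl and centrifuged; pellet formazan solubilized in DMSO/KOH/HBSS and read at OD560.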

Staphylococcus aureus [2] = assay: Induction of intracellular oxidant species generation in Staphylococcus aureus ATCC 25923 by DCFH-DA dye based fluorescence assay; type: functional, organism-based
In short: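 OD600 1.5 suspension of S. aureus […] in HBSS given agent (from 2 or 10 mM stock), DMSO or water, then DCFH diacetate from a 100 μM stock in DMSO. Intracellular oxidation read by fluorescence (ex 485, em 535 nm).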

Klebsiella pneumoniae = assay: Antibacterial activity against multidrug-resistant Klebsiella pneumoniae ATCC 700603 assessed as zone of inhibition by disc diffusion method; type: functional
Enterobacter cloacae = assay: Antibacterial activity against Enterobacter cloacae ATCC 23355 assessed as zone of inhibition by disc diffusion method; type: functional
Escherichia coli = assay: Antibacterial activity against beta-lactam resistant Escherichia coli BAA 2326 assessed as zone of inhibition by disc diffusion method; type: functional
Acinetobacter baumannii [3] = assay: Antibacterial activity against multidrug-resistant Acinetobacter baumannii BAA 1605 assessed as zone of inhibition by disc diffusion method; type: functional
Bacillus anthracis = assay: Antibacterial activity against Bacillus anthracis Sterne 34F2 assessed as zone of inhibition by disc diffusion method; type: functional
Enterococcus faecium = assay: Antibacterial activity against vancomycin-resistant Enterococcus faecium ATCC 700221 assessed as zone of inhibition by disc diffusion method; type: functional
Enterococcus faecalis = assay: Antibacterial activity against vancomycin-susceptible Enterococcus faecalis ATCC 29212 assessed as zone of inhibition by disc diffusion method; type: functional
Staphylococcus aureus [4] = assay: Antibacterial activity against methicillin-susceptible Staphylococcus aureus ATCC 25923 assessed as zone of inhibition by disc diffusion method; type: functional
Staphylococcus aureus [5] = assay: Antibacterial activity against community acquired methicillin-resistant Staphylococcus aureus BAA 1747 assessed as zone of inhibition by disc diffusion method; type: functional
Staphylococcus aureus [6] = assay: Antibacterial activity against hospital acquired methicillin-resistant Staphylococcus aureus ATCC 43300 assessed as zone of inhibition by disc diffusion method; type: functional
Staphylococcus aureus [7] = assay: Antibacterial activity against heterogeneous vancomycin-intermediate resistant Staphylococcus aureus Mu3 ATCC 700698 assessed as zone of inhibition by disc diffusion method; type: functional
Staphylococcus aureus [8] = assay: Antibacterial activity against vancomycin-intermediate resistant Staphylococcus aureus Mu50 ATCC 700699 assessed as zone of inhibition by disc diffusion method; type: functional
Staphylococcus aureus [9] = assay: Antibacterial activity against vancomycin-resistant Staphylococcus aureus HIP11714 assessed as zone of inhibition by disc diffusion method; type: functional
[10] = tested on: Staphylococcus epidermidis; assay: Antibacterial activity against Staphylococcus epidermidis ATCC 14990 assessed as zone of inhibition by disc diffusion method; type: functional
Acinetobacter baumannii [11] = assay: Antibacterial activity against Acinetobacter baumannii ATCC 19606 assessed as zone of inhibition by disc diffusion method; type: functional
Pseudomonas aeruginosa = assay: Antibacterial activity against Pseudomonas aeruginosa ATCC 15422 assessed as zone of inhibition by disc diffusion method; type: functional
Staphylococcus aureus [12] = assay: Antibacterial activity against methicillin-susceptible Staphylococcus aureus ATCC 25923 assessed as bacterial growth inhibition incubated for 20 hrs by broth dilution method; type: functional
In short: (§1)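 Broth microdilution: 0.5 McFarland suspension from an overnight culture, diluted 1:100 in cation-adjusted Mueller Hinton broth (CAMHB), given serial dilutions of test agent for 20 h at 37 °C. MIC is the lowest concentration with no visible growth.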

Staphylococcus aureus [13] = assay: Antibacterial activity against methicillin-resistant Staphylococcus aureus ATCC 43300 assessed as bacterial growth inhibition incubated for 20 hrs by broth dilution method; type: functional; in short: as §1
Staphylococcus aureus [14] = assay: Antibacterial activity against linezolid-resistant Staphylococcus aureus assessed as bacterial growth inhibition incubated for 20 hrs by broth dilution method; type: functional; in short: as §1
Staphylococcus aureus [15] = assay: Antibacterial activity against heterogeneous vancomycin-intermediate Staphylococcus aureus Mu3 ATCC 700698 assessed as bacterial growth inhibition incubated for 20 hrs by broth dilution method; type: functional; in short: as §1
Staphylococcus aureus [16] = assay: Antibacterial activity against vancomycin-intermediate resistant Staphylococcus aureus Mu50 ATCC 700699 assessed as bacterial growth inhibition incubated for 20 hrs by broth dilution method; type: functional; in short: as §1
Staphylococcus aureus [17] = assay: Antibacterial activity against vancomycin-resistant Staphylococcus aureus HIP11714 assessed as inhibition of bacterial growth incubated for 20 hrs by broth microdilution method; type: functional; conditions: HIP11714, 20 h; in short: as §1
Staphylococcus aureus [18] = assay: Antibacterial activity against vancomycin-intermediate Staphylococcus aureus clinical isolate 12 assessed as bacterial growth inhibition after 20 hrs by broth microdilution assay; type: functional; in short: as §1
Staphylococcus aureus [19] = assay: Antibacterial activity against vancomycin-resistant Staphylococcus aureus clinical isolate 10 assessed as bacterial growth inhibition after 20 hrs by broth microdilution assay; type: functional; in short: as §1
Staphylococcus aureus [20] = assay: Bactericidal activity against methicillin-susceptible Staphylococcus aureus ATCC 25923 assessed as bacterial killing incubated for over night; type: functional
In short: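 5 μL from each well was spotted on agar and incubated overnight. MBC was taken as the lowest concentration with no visible growth.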

Staphylococcus aureus [21] = assay: Ratio of MBC to MIC against methicillin-susceptible Staphylococcus aureus ATCC 25923; type: functional
In short: (§2)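 For MBC, 5 μL from each well was spotted on agar and incubated overnight; MBC is the lowest concentration with no visible growth. Ratio taken as MBC over MIC.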

Staphylococcus aureus [22] = assay: Bactericidal activity against methicillin-resistant Staphylococcus aureus ATCC 43300 assessed as bacterial killing incubated for over night; type: functional; in short: as §2
Staphylococcus aureus [23] = assay: Ratio of MBC to MIC against methicillin-resistant Staphylococcus aureus ATCC 43300; type: functional; in short: as §2
Staphylococcus aureus [24] = assay: Bactericidal activity against heterogeneous vancomycin-intermediate Staphylococcus aureus Mu3 ATCC 700698 assessed as bacterial killing incubated for over night; type: functional; in short: as §2
Staphylococcus aureus [25] = assay: Ratio of MBC to MIC against heterogeneous vancomycin-intermediate Staphylococcus aureus Mu3 ATCC 700698; type: functional; in short: as §2
Staphylococcus aureus [26] = assay: Bactericidal activity against vancomycin-intermediate resistant Staphylococcus aureus Mu50 ATCC 700699 assessed as bacterial killing incubated for over night; type: functional; in short: as §2
Staphylococcus aureus [27] = assay: Ratio of MBC to MIC against vancomycin-intermediate resistant Staphylococcus aureus Mu50 ATCC 700699; type: functional; in short: as §2
Staphylococcus aureus [28] = assay: Bactericidal activity against Vancomycin-resistant Staphylococcus aureus HIP11714 assessed as bacterial killing incubated for over night; type: functional; in short: as §2
Staphylococcus aureus [29] = assay: Ration of MBC to MIC against Vancomycin-resistant Staphylococcus aureus HIP11714; type: functional; in short: as §2
Staphylococcus aureus [30] = assay: Antibacterial activity against methicillin-susceptible Staphylococcus aureus ATCC 25923 in presence of glutathione; type: functional
In short: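 Broth microdilution MIC: a 0.5 McFarland suspension from overnight culture was diluted 1:100 in cation-adjusted Mueller Hinton broth supplemented with glutathione 100 μM. It was exposed to serial dilutions for 20 h at 37 °C. MIC was taken as the lowest concentration with no visible growth.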

Staphylococcus aureus [31] = assay: Antibacterial activity against methicillin-susceptible Staphylococcus aureus ATCC 25923 in presence of 0.05% v/v albumin; type: functional
Staphylococcus aureus [32] = assay: Antibacterial activity against methicillin-susceptible Staphylococcus aureus ATCC 25923 in presence of 5% v/v serum; type: functional
Staphylococcus aureus [33] = assay: Antibacterial activity against methicillin-susceptible Staphylococcus aureus ATCC 25923 in presence of 10% v/v serum; type: functional

Compound	diameter of the inhibition zone (DIZ) (Klebsiella pneumoniae)	diameter of the inhibition zone (DIZ) (Enterobacter cloacae)	diameter of the inhibition zone (DIZ) (Escherichia coli)	diameter of the inhibition zone (DIZ) (Acinetobacter baumannii [3])	diameter of the inhibition zone (DIZ) (Bacillus anthracis)	diameter of the inhibition zone (DIZ) (Enterococcus faecium)	diameter of the inhibition zone (DIZ) (Enterococcus faecalis)	diameter of the inhibition zone (DIZ) (Staphylococcus aureus [4])	diameter of the inhibition zone (DIZ) (Staphylococcus aureus [5])	diameter of the inhibition zone (DIZ) (Staphylococcus aureus [6])	diameter of the inhibition zone (DIZ) (Staphylococcus aureus [7])	diameter of the inhibition zone (DIZ) (Staphylococcus aureus [8])	diameter of the inhibition zone (DIZ) (Staphylococcus aureus [9])	diameter of the inhibition zone (DIZ) [10]	diameter of the inhibition zone (DIZ) (Acinetobacter baumannii [11])	diameter of the inhibition zone (DIZ) (Pseudomonas aeruginosa)	MIC (Staphylococcus aureus [12])	MIC (Staphylococcus aureus [13])	MIC (Staphylococcus aureus [14])	MIC (Staphylococcus aureus [15])	also measured
Oc1cc(Cl)ccc1Oc1ccc(Cl)cc1Cl	–	–	–	–	–	–	–	–	–	–	–	–	–	–	–	–	–	–	–	–	Activity (Staphylococcus aureus [1]): Active; Activity (Staphylococcus aureus [2]): Active
CCCCCCSSc1ccccn1	0 mm	8 mm	0 mm	0 mm	>50 mm	13 mm	20 mm	47 mm	40 mm	49 mm	45 mm	>50 mm	46 mm	>50 mm	0 mm	0 mm	25 µM (≈ 5.68 µg/mL)	50 µM (≈ 11.4 µg/mL)	50 µM (≈ 11.4 µg/mL)	50 µM (≈ 11.4 µg/mL)	MIC (Staphylococcus aureus [16]): 25 µM (≈ 5.68 µg/mL); MIC (Staphylococcus aureus [17]): 50 µM (≈ 11.4 µg/mL); MIC50 (Staphylococcus aureus [18]): 50 µM (≈ 11.4 µg/mL); MIC90 (Staphylococcus aureus [18]): 50 µM (≈ 11.4 µg/mL); MIC50 (Staphylococcus aureus [19]): 50 µM (≈ 11.4 µg/mL); MIC90 (Staphylococcus aureus [19]): 50 µM (≈ 11.4 µg/mL)
CCCCCSSc1ccccn1	0 mm	8 mm	0 mm	0 mm	>50 mm	24 mm	23 mm	32 mm	22 mm	21 mm	27 mm	24 mm	22 mm	>50 mm	0 mm	0 mm	50 µM (≈ 10.7 µg/mL)	50 µM (≈ 10.7 µg/mL)	> 50 µM	50 µM (≈ 10.7 µg/mL)	MIC (Staphylococcus aureus [16]): 50 µM (≈ 10.7 µg/mL); MIC (Staphylococcus aureus [17]): > 50 µM; MIC50 (Staphylococcus aureus [18]): 50 µM (≈ 10.7 µg/mL); MIC90 (Staphylococcus aureus [18]): 50 µM (≈ 10.7 µg/mL); MIC50 (Staphylococcus aureus [19]): 50 µM (≈ 10.7 µg/mL); MIC90 (Staphylococcus aureus [19]): 50 µM (≈ 10.7 µg/mL)
CCCCCCCSSc1ccccn1	0 mm	0 mm	0 mm	0 mm	50 mm	10 mm	10 mm	>50 mm	–	46 mm	–	–	–	>50 mm	0 mm	0 mm	12.5 µM (≈ 3.02 µg/mL)	6.25 µM (≈ 1.51 µg/mL)	25 µM (≈ 6.04 µg/mL)	12.5 µM (≈ 3.02 µg/mL)	MBC (Staphylococcus aureus [20]): > 50 µM; Ratio (Staphylococcus aureus [21]): >4; MBC (Staphylococcus aureus [22]): > 50 µM; Ratio (Staphylococcus aureus [23]): >8; MBC (Staphylococcus aureus [24]): > 50 µM; Ratio (Staphylococcus aureus [25]): >4; MIC (Staphylococcus aureus [16]): 3.13 µM (≈ 0.756 µg/mL); MBC (Staphylococcus aureus [26]): 25 µM (≈ 6.04 µg/mL); Ratio (Staphylococcus aureus [27]): 8; MIC (Staphylococcus aureus [17]): 6.25 µM (≈ 1.51 µg/mL); MBC (Staphylococcus aureus [28]): > 50 µM; Ratio (Staphylococcus aureus [29]): >8; MIC50 (Staphylococcus aureus [18]): 12.5 µM (≈ 3.02 µg/mL); MIC90 (Staphylococcus aureus [18]): 12.5 µM (≈ 3.02 µg/mL); MIC50 (Staphylococcus aureus [19]): 6.25 µM (≈ 1.51 µg/mL); MIC90 (Staphylococcus aureus [19]): 12.5 µM (≈ 3.02 µg/mL); MIC (Staphylococcus aureus [30]): 50 µM; MIC (Staphylococcus aureus [31]): 12.5 µM; MIC (Staphylococcus aureus [32]): 25 µM; MIC (Staphylococcus aureus [33]): 25 µM
CCCCCCCCCSSc1ccccn1	0 mm	0 mm	0 mm	0 mm	25 mm	8 mm	8 mm	20 mm	19 mm	22 mm	22 mm	30 mm	21 mm	41 mm	0 mm	0 mm	12.5 µM (≈ 3.37 µg/mL)	6.25 µM (≈ 1.68 µg/mL)	25 µM (≈ 6.74 µg/mL)	6.25 µM (≈ 1.68 µg/mL)	MBC (Staphylococcus aureus [20]): > 50 µM; Ratio (Staphylococcus aureus [21]): >4; MBC (Staphylococcus aureus [22]): > 50 µM; MBC (Staphylococcus aureus [24]): > 50 µM; Ratio (Staphylococcus aureus [25]): >8; MIC (Staphylococcus aureus [16]): 1.56 µM (≈ 0.42 µg/mL); MBC (Staphylococcus aureus [26]): 25 µM (≈ 6.74 µg/mL); Ratio (Staphylococcus aureus [27]): 16; MIC (Staphylococcus aureus [17]): 12.5 µM (≈ 3.37 µg/mL); MBC (Staphylococcus aureus [28]): > 50 µM; MIC50 (Staphylococcus aureus [18]): 6.25 µM (≈ 1.68 µg/mL); MIC90 (Staphylococcus aureus [18]): 12.5 µM (≈ 3.37 µg/mL); MIC50 (Staphylococcus aureus [19]): 6.25 µM (≈ 1.68 µg/mL); MIC90 (Staphylococcus aureus [19]): 12.5 µM (≈ 3.37 µg/mL); MIC (Staphylococcus aureus [30]): 50 µM; MIC (Staphylococcus aureus [31]): 25 µM; MIC (Staphylococcus aureus [32]): 25 µM; MIC (Staphylococcus aureus [33]): 50 µM
O=C(O)CCSSc1ccccn1	0 mm	0 mm	0 mm	0 mm	24 mm	0 mm	0 mm	16 mm	14 mm	14 mm	15 mm	15 mm	21 mm	10 mm	0 mm	0 mm	–	–	–	–	–
